5-HT1A blocker: blocks the human serotonin 5-HT1a receptor. P08908. CHO 5-HT1a Ga15 NFAT-bla reporter, antagonist mode. inhibition, % at 10 µM. 62,000 tested, 0.68% active;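 active = inhibition above the mean of all tested compounds plus 3 SD, cut at about 43% in these data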;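 also: receptor stimulated by 5-CT agonist at 100 nM near EC80; beta-lactamase reporter measured by ratiometric fluorescence of a cleavable substrate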
HTR1A agonist: activates the human 5-HT1a serotonin receptor; P08908; CHO 5-HT1a Ga15 NFAT-bla reporter, FRET ratio; 0% basal, 100% maximal reference agonist; activation, % at 10 µM; 65,000 tested, 0.56% active; AID 567;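 active = activation above the screen-wide mean activation plus 3 SD, cut at about 19% in these data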;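 also: 0% = DMSO wells and 100% = 5-CT at EC100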
5HT1E antag: antagonists of human 5-HT1E serotonin receptor | P28566 | CHO 5-HT1E Ga15 NFAT-bla reporter, FRET, antagonist | inhibition, % at 6 µM | 65,000 tested, 0.99% active | AID 571;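 active = inhibition above a set limit, the mean inhibition across every tested compound plus 3 SD, cut at about 29% in these data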;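 also: signal is the 460 over 535 nm emission ratio of beta-lactamase substrate; 0% = agonist plus DMSO wells and 100% = wells without agonist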
S1P3 ag: agonists of human S1P3 receptor; activation, % at 4.5 µM; S1P3 NFAT-BLA reporter cells, agonism, FRET ratio; relative to 1 µM S1P, basal subtracted; 60,000 tested, 0.1% active;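 active = activation above the screen-wide mean plus 3 SD, cut at about 4.5% in these data, passing the limit was not always enough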
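Assay system: CHO cells stably expressing human S1P3, Gα16 and NFAT-β-lactamase reporter. Timing: overnight plating, 4 h compound 37 °C, 2 h substrate RT. Signal: β-lactamase FRET emission ratio 460/535 nm. Measure: percent activation versus median 1 µM S1P response, basal-subtracted, per plate. Repeats: primary screen single test, confirmation screen in triplicate.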
5HT1E ag: activates the human 5-HT1E serotonin receptor; P28566; CHO 5-HT1E Ga15 NFAT-bla reporter, FRET; 0% DMSO wells, 100% control agonist wells; activation, % at 6 µM; 65,000 tested, 0.69% active;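 active = activation above a set limit, the screen-wide mean activation plus 3 SD, cut at about 8.5% in these data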;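 also: 100% = positive control agonist at 1 µM giving full maximal response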
S1P1 ag-PAM: S1P1 (human) agonism or agonism potentiation; 56,000 tested, 0.57% active; activation, % at 9.5 µM; S1P1 CRE-bla cells, forskolin, beta-lactamase FRET, potentiator mode; S1P1 agonist co-added at EC20, 2 nM; 100% = saturating reference agonist, 0% = basal;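 active = activation above a cutoff set at the mean activation of all tested compounds plus 3 SD, cut at about 54% in these data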;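 also: forskolin at 4 µM as EC80 and the EC20 agonist is SEW2871; 100% = SEW2871 at its EC100 plus forskolin at EC80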
Target sequence (P21453 whole entry, looked up): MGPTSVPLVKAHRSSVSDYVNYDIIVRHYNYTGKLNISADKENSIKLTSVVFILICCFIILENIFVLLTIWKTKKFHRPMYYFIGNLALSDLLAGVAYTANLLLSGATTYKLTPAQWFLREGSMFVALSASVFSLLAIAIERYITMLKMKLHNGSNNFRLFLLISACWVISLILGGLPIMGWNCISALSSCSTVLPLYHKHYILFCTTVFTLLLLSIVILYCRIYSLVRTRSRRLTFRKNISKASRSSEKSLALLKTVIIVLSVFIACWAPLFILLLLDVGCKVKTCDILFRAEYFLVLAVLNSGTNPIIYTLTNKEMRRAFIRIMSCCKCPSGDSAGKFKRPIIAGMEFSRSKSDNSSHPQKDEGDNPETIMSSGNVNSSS
* marks the source's active call; other numbers are inactive results. An excerpt weighted towards active compounds, which were near 2.9% of everything screened.

Screening N#CCSc1nc2cc(C(=O)N3CCCC3)ccc2c(=O)n1Cc1ccccc1 returned 5-HT1A blocker -12, HTR1A agonist 1, 5HT1E antag 15, S1P3 ag 0, 5HT1E ag 1 and S1P1 ag-PAM -22.
Screening CCOC(=O)C1CCN(CCC(=O)Nc2cccc(Cl)c2)CC1 returned 5-HT1A blocker 8, HTR1A agonist -1, 5HT1E antag 11, S1P3 ag 0, 5HT1E ag 0 and S1P1 ag-PAM 0.
For N#CC1=C(N)OC2=C(C(=O)CCC2)C1Cc1ccccc1 (stereo not given) the results were 5-HT1A blocker -6, HTR1A agonist -2, 5HT1E antag -14, S1P3 ag 0, 5HT1E ag 0 and S1P1 ag-PAM 2.
For O=C1N(CN2CCN(c3cccc(Cl)c3)CC2)c2ccccc2C12OCCCO2 the results were 5-HT1A blocker 10, HTR1A agonist 2, 5HT1E antag 7, S1P3 ag 2, 5HT1E ag 24* and S1P1 ag-PAM 19.
Screening Cc1nn(Cc2ccccc2Cl)c(C)c1C(=O)N1CCN(c2ccccc2)CC1 returned 5-HT1A blocker 11, HTR1A agonist -1, 5HT1E antag -8, S1P3 ag 0, 5HT1E ag 2 and S1P1 ag-PAM 21.
CCCC(=O)Nc1ccc2oc(-c3ccncc3)nc2c1 was read as 5-HT1A blocker -2, HTR1A agonist 1, 5HT1E antag 2, S1P3 ag -1, 5HT1E ag 0 and S1P1 ag-PAM -13.
For CCCCS(=O)(=O)/C=C\C=C/S(=O)(=O)CCCC the results were 5-HT1A blocker 102*, HTR1A agonist -9, 5HT1E antag 107* and 5HT1E ag -2.
For Cc1ccc(C(=O)N2CCN(c3cccc(Cl)c3)CC2)cc1C the results were 5-HT1A blocker 8, HTR1A agonist 2, 5HT1E antag 5, S1P3 ag -2, 5HT1E ag 1 and S1P1 ag-PAM 24.
Screening COc1ccccc1N1CCN(Cc2ccc(OC)c(OC)c2OC)CC1 returned 5-HT1A blocker 62*, HTR1A agonist 4, 5HT1E antag -1, S1P3 ag -2, 5HT1E ag 31* and S1P1 ag-PAM -23.
`CC1Cc2ccccc2N1c1ncnc2nc[nH]c12` (stereo not given) gave 5-HT1A blocker 8, HTR1A agonist 0, 5HT1E antag 14, S1P3 ag 0, 5HT1E ag -1 and S1P1 ag-PAM 93*.
`Cc1ccc(CNc2cc(-c3nn4c(C)nnc4s3)ccc2C)s1` gave 5-HT1A blocker 5, HTR1A agonist 2, 5HT1E antag 14, S1P3 ag -1, 5HT1E ag 1 and S1P1 ag-PAM -61.
For Cc1[nH]c2ccccc2c1C(O)CN1CCN(c2cccc(C(F)(F)F)c2)CC1 (stereo not given) the results were 5-HT1A blocker 37, HTR1A agonist 46*, 5HT1E antag 11, S1P3 ag -2, 5HT1E ag 14* and S1P1 ag-PAM 24.
Cc1cc(NC(=O)C2CC2)ncc1NC(=O)C12CC3CC(CC(C3)C1)C2 was read as 5-HT1A blocker 3, HTR1A agonist -1, 5HT1E antag 6 and 5HT1E ag 0.
`O=C(CC1(C(F)(F)F)OCCO1)Nc1ccc2c(c1)OCO2` gave 5-HT1A blocker 8, HTR1A agonist -5, 5HT1E antag 11, S1P3 ag -1, 5HT1E ag -1 and S1P1 ag-PAM 15.
For COc1ccc(CN(C(=O)CSc2nnc(-c3ccccc3F)o2)c2ccc(F)cc2)cc1 the results were 5-HT1A blocker 15, HTR1A agonist 0, 5HT1E antag 11, S1P3 ag -1, 5HT1E ag -1 and S1P1 ag-PAM 29.
Cc1ccc(S(=O)(=O)N2CCN(S(=O)(=O)N3CCCCC3)CC2)cc1 was read as 5-HT1A blocker -9, HTR1A agonist 4, 5HT1E antag -8, S1P3 ag 0, 5HT1E ag 0 and S1P1 ag-PAM -1.
For CN1CCN2c3ccccc3Cc3ccccc3C2C1 (stereo not given) the results were HTR1A agonist 0, 5HT1E antag 5, S1P3 ag -1, 5HT1E ag 86* and S1P1 ag-PAM -12.
Screening COC(=O)C1=C(NC(=O)c2cccc(C)c2)CCS1 returned 5-HT1A blocker -3, HTR1A agonist 1, 5HT1E antag -6, S1P3 ag 1, 5HT1E ag 1 and S1P1 ag-PAM 1.
Screening COc1ccc(NC(=O)c2cc(-c3ccccc3OC)on2)cc1 returned 5-HT1A blocker 22, HTR1A agonist -3, 5HT1E antag 26, S1P3 ag 0, 5HT1E ag 0 and S1P1 ag-PAM 42.
Screening CC1=C/C(=C/N(C)c2ccccc2)C(=O)S1 returned 5-HT1A blocker 44*, HTR1A agonist -7, 5HT1E antag 15, S1P3 ag 0, 5HT1E ag -1 and S1P1 ag-PAM 0.
`CCOC(=O)N1CCC(NC(=O)CC(NS(=O)(=O)c2ccc(Cl)cc2)c2ccco2)CC1` (stereo not given) gave 5-HT1A blocker -16, HTR1A agonist 29*, 5HT1E antag -3, S1P3 ag 0, 5HT1E ag 1 and S1P1 ag-PAM 2.
For Cc1ccc(C(=O)Nc2nc3ccccc3c(=O)s2)cc1 the results were 5-HT1A blocker 67*, HTR1A agonist -2, 5HT1E antag -5, S1P3 ag 1, 5HT1E ag 0 and S1P1 ag-PAM -11.
`COc1ccc(CCNC(=O)c2ccncc2)cc1OC` gave 5-HT1A blocker 7, HTR1A agonist 2, 5HT1E antag 5, S1P3 ag -2, 5HT1E ag 0 and S1P1 ag-PAM -10.
For CSc1ccc2[nH]c(=O)cc(C)c2c1 the results were 5-HT1A blocker -5, HTR1A agonist 1, 5HT1E antag 7, S1P3 ag -1, 5HT1E ag -1 and S1P1 ag-PAM -10.
For CCC1CCCCN1C(=O)CSc1nnc(-c2c[nH]c3ccccc23)o1 (stereo not given) the results were 5-HT1A blocker -14, HTR1A agonist 1, 5HT1E antag -131, S1P3 ag -1, 5HT1E ag 1 and S1P1 ag-PAM 79*.
Cc1cc(-n2c(SCCC#N)nnc2-c2cccnc2)ccc1Cl was read as 5-HT1A blocker -12, HTR1A agonist 1, 5HT1E antag 0 and 5HT1E ag 0.
`O=C(O)C1C2C=CC(O2)C1C(=O)NCCCn1ccnc1` (stereo not given) gave 5-HT1A blocker 6, HTR1A agonist -2, 5HT1E antag 11, S1P3 ag -2, 5HT1E ag 0 and S1P1 ag-PAM 2.

Source: PubChem
